OXTR ag: human OXTR agonism. CHO-OTR cells, Fluo-8 calcium fluorescence; normalized: DMSO 0%, oxytocin 100%. activation, % at 3 µM. hit rate 0.32% among 320,000;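 active = activation above the mean of all tested compounds plus 3 SD, cutoff set per screening run, cut at about 20% in these data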;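 note: peak over basal fluorescence ratio from a 100 s FLIPR kinetic read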
TAAR1 ag: human TAAR1 agonism. hit rate 0.99% among 360,000. CHO RD-HGA16 TAAR1, Fluo-8 calcium fluorescence; vehicle wells 0%, saturating PEA agonist 100%. activation, % at 3 µM. AID 624467;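 active = activation above the mean activation of all test compounds in the run plus 3 SD, cut at about 38% in these data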
Target sequence (Q96RJ0 whole entry, looked up): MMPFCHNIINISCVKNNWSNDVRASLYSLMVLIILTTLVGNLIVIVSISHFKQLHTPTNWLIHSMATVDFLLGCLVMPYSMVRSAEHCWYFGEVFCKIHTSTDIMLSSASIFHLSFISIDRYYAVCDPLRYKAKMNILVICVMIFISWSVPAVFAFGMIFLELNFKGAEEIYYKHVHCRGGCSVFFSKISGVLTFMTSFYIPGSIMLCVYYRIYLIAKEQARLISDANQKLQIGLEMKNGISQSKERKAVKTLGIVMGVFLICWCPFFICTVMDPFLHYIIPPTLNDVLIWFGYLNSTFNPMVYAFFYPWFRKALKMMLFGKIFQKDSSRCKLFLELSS
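Assay system: CHO-derived RD-HGA16 cells with stable Gα16 and human TAAR1; timing: 17-24 h seeding, 75 min 37 °C dye, 30 min RT; read-out: % activation from peak over basal fluorescence ratio, DMSO-to-PEA scaled; measured by: kinetic Fluo-8 calcium fluorescence; benchmarks: low control DMSO, high control PEA (EC100); doses: 3 µM single concentration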
V1aR counter: counter-screen for oxytocin receptor agonists: human V1a receptor agonists | activation, % at 3 µM | hit rate 0.25% among 320,000 | AID 2797 | CHO-V1R cells, Fluo-8 calcium fluorescence, agonist mode; 0% DMSO, 100% 3 nM vasopressin | P37288;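 active = activation above the mean activation of all tested compounds plus 3 SD, per screening run, cut at about 20% in these data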;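 note: signal is peak over basal fluorescence ratio across a 100 second FLIPR read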
OXTR potentiate: potentiators of human oxytocin receptor; activation, % at 3 µM; CHO-OTR cells, Fluo-8 calcium fluorescence, potentiator mode; 0% = oxytocin EC15, 100% = EC100; hit rate 0.061% among 320,000; P30559; AID 2445;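 active = activation above that plate's cutoff, the mean activation of tested compounds plus 3 SD, cut at about 6.6% in these data, passing the limit was not always enough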
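System: human OTR in CHO cells / Also added: sub-maximal oxytocin, roughly EC15 / Control set: EC15 oxytocin low, 75 nM oxytocin high / Schedule: 6 min compound pre-incubation at room temperature, 100 s kinetic read / Compound: single-point 3.0 µM / Replication: singlicate / Technique: Fluo-8 calcium dye fluorescence / Read-out basis: % activation of max/min ratio relative to oxytocin controls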
TAAR1 antagonist: antagonists of human TAAR1; Q96RJ0; CHO RD-HGA16 TAAR1, Fluo-8 calcium fluorescence, antagonist; inhibition, % at 3 µM; hit rate 1.5% among 360,000; AID 624466;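 active = inhibition above a per-plate cutoff, the mean inhibition of test compounds on that plate plus 3 SD, cut at about 49% in these data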
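test system = CHO RD-HGA16 cells bearing hTAAR1 | replication = singlicate | controls = DMSO-only wells and EC80 β-PEA-stimulated wells | reagent = EC80 β-phenethylamine stimulus | read-out basis = percent inhibition of PEA-evoked calcium signal, max/basal emission ratio | schedule = seeding 17-24 h prior, 75-min 37 °C, 30-min RT dye loading | signal = kinetic Fluo-8 calcium fluorescence measurement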
TAAR1 ag confirm: human TAAR1 agonism, confirmed. shares compounds with TAAR1 ag. CHO RD-HGA16 TAAR1, Fluo-8 calcium fluorescence; scaled: DMSO 0%, maximal phenethylamine 100%. activation, % at 3 µM. hit rate 82% among 2,400;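 active = activation above a cutoff set at the run's mean compound activation plus 3 SD, cut at about 39% in these data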
Ga16 ag counter: counter-screen for TAAR1 agonists: nonselective agonists in parental cells; shares compounds with TAAR1 ag; CHO-Ga16 parental, Fluo-8 calcium fluorescence; normalized to maximal ATP response, DMSO zero; activation, % at 3 µM; hit rate 50% among 2,400;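 active = activation above the run cutoff, the mean activation over all tested wells plus 3 SD, cut at about 12% in these data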
TAAR1 desens: counter-screen for human TAAR1 agonists: agonists that desensitize TAAR1; inhibition, % at 3 µM; shares compounds with TAAR1 ag; AID 651951; hit rate 46% among 2,400; CHO RD-HGA16 hTAAR1, Fluo-8 calcium, beta-PEA response inhibition;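 active = inhibition above the run cutoff, the mean inhibition of all test compounds plus 3 SD, cut at about 49% in these data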;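 note: beta-PEA stimulus applied at its EC80; loss of beta-PEA calcium signal after compound pretreatment read as receptor desensitization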
Ga16 nonsel ant: nonselective Ga16 antagonism, counter-screen. shares compounds with TAAR1 ag. hit rate 39% among 2,400. CHO-Ga16 ATP-induced calcium, Fluo-8 fluorescence. inhibition, % at 3 µM;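 active = inhibition above the plate's mean compound inhibition plus 3 SD, computed per plate, cut at about 22% in these data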
A number is an active result; 0 = inactive; - = not tested or not shown. Most compounds without a hit are left out; they make up all but 2.3% or so of the library.

SMILES	OXTR ag	TAAR1 ag	V1aR counter	OXTR potentiate	TAAR1 antagonist	TAAR1 ag confirm	Ga16 ag counter	TAAR1 desens	Ga16 nonsel ant
Cc1ccc(-n2nnnc2SCC(=O)c2c(N)n(C3CC3)c(=O)[nH]c2=O)c(C)c1	0	54.7	0	0	0	0	0	0	0
Cc1ccc(-c2csc(C(O)c3ccc(F)cc3)n2)cc1C (configuration not stated)	-	0	-	-	0	-	-	-	-
COc1ccc(CC(N)c2csc(NC(=O)c3cc(C(C)(C)C)nn3Cc3ccccc3)n2)cc1 (configuration not stated)	-	0	-	-	0	-	-	-	-
O=C(CNCCc1ccccc1)Nc1ccc(C(=O)N2CCCCC2)cc1	0	46	0	0	0	69	0	0	0
CC(C)N1C(=O)S/C(=C\c2ccc(-c3ccc(Cl)c(C(=O)O)c3)o2)C1=O	0	0	0	0	0	-	-	-	-
Cn1c(C(=O)N2CCN(c3nc4ccccc4s3)CC2)cc2sccc21	0	46	0	0	0	0	14	0	25
Cc1cc(C)nc(OC(C(=O)O)C(OCc2ccccc2)(c2ccccc2)c2ccccc2)n1 (configuration not stated)	0	113.0	0	0	0	135.6	58.3	0	0
C/C=C/c1ccc(OCC(O)CNCCc2ccc(OC)cc2)c(OC)c1 (configuration not stated)	0	63	0	0	0	96	29	0	0
COc1ccc(S(=O)(=O)NNC(=S)NCCc2ccccc2)c(OC)c1	0	49	0	0	0	0	0	0	0
NC[C@@H]1O[C@H](C23CC4CC(CC(C4)C2)C3)Cc2c1ccc(O)c2O	0	67.9	0	0	71.1	108.8	12.8	88.2	28.8
Cc1cc(C)nc(OC(C(=O)O)C(OCCC(C)C)(c2ccccc2)c2ccccc2)n1 (configuration not stated)	0	88.8	0	0	0	126.7	92.2	0	0
O=c1[nH]ncc(N/N=C\c2ccncc2)c1Cl	0	0	0	0	0	-	-	-	-
Cc1ccc(S(=O)(=O)n2nc(OC(=O)c3cccc(F)c3)cc2N)cc1	0	103	0	0	0	56	38	0	0
N#C/C(=C\c1ccccn1)c1nc2ccccc2s1	27.5	71.7	30.6	0	75.0	0	29.2	0	52.9
Cc1cc(N(C)C)nc(Nc2ccccc2)n1	0	92	0	0	87	108	0	99	0
COC(=O)c1ccc(N2C(c3cccc(OC)c3)=Cc3ccc(F)cc3C2c2c(C)[nH]c3ccccc23)cc1 (configuration not stated)	-	0	-	-	0	-	-	-	-
CCCCN1Cc2cc(C(=O)c3cc(F)ccc3O)cnc2NC1=O	0	82	0	0	0	53	24	0	0
COc1cc(/C=C(\C#N)c2nc3ccc(C)cc3[nH]2)c([N+](=O)[O-])cc1OC	0	47	0	0	0	0	30	0	0
Nc1nc(N)c2cc(CNc3ccc(Cl)c(Cl)c3)ccc2n1	-	64	-	-	53	80	42	74	66
COc1ncnc2c1ncn2CCCN1CCN(c2ncccn2)CC1	-	0	-	-	0	-	-	-	-
COC(=O)C1=C(C)N(C)C(=NCc2ccccc2C(F)(F)F)NC1c1cccc(F)c1 (configuration not stated)	-	0	-	-	0	-	-	-	-
O=C(CSC1=NS(=O)(=O)c2cc(F)ccc2N1)NCCc1ccccc1	0	101	0	0	81	105	0	94	0
Cc1cc(C)nc(/N=C(\N)Nc2ccc(F)c([N+](=O)[O-])c2)n1	0	68	0	0	71	63	38	70	39
COc1ccc(NC(=O)N(C)C[C@@H]2OCc3cnnn3CCCC(=O)N([C@@H](C)CO)C[C@@H]2C)cc1	-	0	-	-	0	-	-	-	-
COc1cc(/C=C/C(C)=NNc2ccccc2)ccc1O	-	0	-	-	0	-	-	-	-
